Paper PMC2834294 (Chemistry & biology, 2010)

Experiments:
Assay type in all cases: cell-based
TRPML3 [1] = target: T1, TRPML3 (Homo sapiens, UniProt Q8TDD5); experiment: Whole-cell patch-clamp with intracellular application
T1 sequence (Q8TDD5 1-553): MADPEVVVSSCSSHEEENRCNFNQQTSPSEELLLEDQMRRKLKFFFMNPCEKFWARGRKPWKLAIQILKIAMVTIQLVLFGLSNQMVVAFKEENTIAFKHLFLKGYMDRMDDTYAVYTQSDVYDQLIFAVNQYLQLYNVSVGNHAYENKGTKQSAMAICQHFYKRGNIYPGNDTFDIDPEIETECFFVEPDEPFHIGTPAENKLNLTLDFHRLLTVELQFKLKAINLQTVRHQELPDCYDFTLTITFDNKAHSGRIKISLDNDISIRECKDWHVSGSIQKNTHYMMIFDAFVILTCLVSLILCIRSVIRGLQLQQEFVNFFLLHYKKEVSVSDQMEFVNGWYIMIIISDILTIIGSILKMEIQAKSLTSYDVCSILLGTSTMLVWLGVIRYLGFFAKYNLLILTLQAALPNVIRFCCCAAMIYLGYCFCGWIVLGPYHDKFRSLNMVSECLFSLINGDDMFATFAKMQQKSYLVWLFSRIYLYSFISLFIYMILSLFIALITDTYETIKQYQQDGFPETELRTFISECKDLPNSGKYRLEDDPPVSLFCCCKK

[2] = tested on: primary human epidermal melanocytes; experiment: Calcium imaging in primary human epidermal melanocytes; conditions: concentrations up-to 100 µM; SN-2 at 30 µM and 100 µM
In short: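 Primary neonatal human epidermal melanocytes were cultured in medium 254 with HMGS at 37 °C and 5% CO2. Intracellular Ca2+ was imaged after applying compounds at 100 µM, with one compound also at 30 µM. Data are mean ± SEM from more than 3 independent experiments of 20–30 cells each.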

[3] = target: T2, TRPML3 coexpressed with dynamin (Homo sapiens, UniProt Q8TDD5); experiment: Calcium imaging, HEK293 cells coexpressing wild type dynamin with TRPML3; conditions: compared to control experiments
T2 sequence (Q8TDD5 1-553): T1 sequence (Q8TDD5 1-553)
In short: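 HEK293 cells were transiently cotransfected (Genejammer) with wild-type dynamin and TRPML3 and imaged 24 h later. Cells on glass coverslips were loaded with 4 µM fura-2-AM in bath solution (mM: 138 NaCl, 6 KCl, 2 MgCl2, 2 CaCl2, 10 HEPES, 5.5 D-glucose; pH 7.4). Responses to activators were compared with control transfections.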

TRPML3 [4] = tested on: TRPML3
In short: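 Whole-cell recordings used HEK293 cells expressing TRPML3 with 100% series-resistance compensation. Pipette solution (mM): 140 CsCl, 10 HEPES, 3 ATP-Na, 1 BAPTA, 2 MgCl2; pH 7.2. Compound at 10 µM was perfused in endolymph-like solution (mM: 2 NaCl, 150 KCl, 0.25 CaCl2, 10 HEPES, 10 glucose; pH 7.4) or in standard bath. Inward current at −80 mV was normalized to capacitance.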

TRPML3 [5] = target: T1, TRPML3; experiment: Excised

cell membrane permeability (TRPML3 [1]; inferred from intracellular infusion experiment): not cell permeant
response when wild type dynamin coexpressed with TRPML3 in HEK293 cells [3]: reduction in response
conductance of TRPML3 channels (TRPML3 [5]; activated with 10 µM SN-2, at −80 mV, estimate): approximately 10 pS
TRPML3 activity in excised patches (TRPML3 [5]; patches held at −80 mV): markedly increased TRPML3 activity
SMILES: Cc1cc(C)c(C2=NOC3C4CCC(C4)C23)c(C)c1 (centres unmarked) [SN-2, 5-mesityl-3-oxa-4-azatricyclo[5.2.1.0∼2,6∼]dec-4-ene]
response to intracellular application (infusion) (TRPML3 [1]; whole-cell, −80 mV): did not elicit a response when infused into the cells
[Ca2+]i response in primary human epidermal melanocytes [2]: elicited a stronger response
increase in current densities, compound + ELS vs ELS alone or compound in SBS (TRPML3 [4]; 10 µM compound, ELS 2 mM Na+, 150 mM K+): ≤ 10 fold
average current densities, compound + ELS (TRPML3 [4]; 10 µM, at −80 mV): up to 3 nA/pF
